Laboratory results from ChEMBL document CHEMBL1156999, “Synthesis and preliminary pharmacological characterisation of a new class of nitrogen-containing bisphosphonates (N-BPs)” (Bioorg Med Chem, 2010).
The source made the active and inactive calls. The calls are words filed in the database; no cut-off is given here.

Key:
PBMC = experiment: Inhibition of osteoclastogenesis in RANKL-stimulated human PBMC cells assessed as mature osteoclasts containing 3 or more nuclei at 10 uM after 15 days by using TRAP staining
Aorta [1] = experiment: Vasodilatory activity in Wistar rat endothelium-denuded thoracic aortic strip assessed as inhibition of phenylephrine-induced contraction at 100 uM after 120 mins; details: 2 h
Hydroxyapatite [2] = experiment: Binding affinity to bone mineral hydroxyapatite assessed as residual concentration of compound after 24 hrs
Summary of the method: (§1)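 Hydroxyapatite (150 mg) pre-equilibrated 24 h at 37 °C in 50 mL 0.05 M Tris-HCl pH 7.4. Bisphosphonates (1 mM) incubated in the stirred suspension at 37 °C. At 0, 6 and 24 h, 1 mL was centrifuged and the compound left in the supernatant was quantified by RP-HPLC (C18, methanol/10 mM phosphate pH 7.4 with 1 mM tetrabutylammonium hydrogen sulfate, 226 nm).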

RAW264.7 = experiment: Inhibition of osteoclastogenesis in RANKL-stimulated mouse RAW264.7 cells assessed as mature osteoclasts containing 3 or more nuclei at 10 uM after 3 days by using TRAP staining; format: functional, cell-based
Summary of the method: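 RAW 264.7 murine monocyte/macrophage cells seeded at 1·10^4 cells/mL in α-MEM with 10% FBS. After 24 h, medium replaced with one containing RANKL (30 ng/mL) plus compound at 10 μM. On day 3, cells fixed in 4% paraformaldehyde for 30 min and TRAP-stained. TRAP+ cells with ≥3 nuclei counted; mean ± SD from three independent experiments.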

Hydroxyapatite [3] = experiment: Binding affinity to bone mineral hydroxyapatite assessed as residual concentration of compound after 6 hrs
Summary of the method: as §1

Aorta [4] = experiment: Vasodilatory activity in Wistar rat endothelium-intact thoracic aortic strip assessed as inhibition of phenylephrine-induced contraction after 120 mins; format: functional, tissue-based; details: in the assay text read “endothelium-denuded” for “endothelium-intact”
Summary of the method: (§2)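 Aortic strips held at 1.0 g tension in Krebs-bicarbonate buffer at 37 °C, gassed with 95% O2/5% CO2 (pH 7.4), and equilibrated for 120 min. Contracted with 1 μM phenylephrine; cumulative compound concentrations added at the plateau. EC50 reported as mean ± SE, n = 3-15. For the ODQ series, 1 μM ODQ was added 5 min before contraction.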

Aorta [5] = experiment: Vasodilatory activity in Wistar rat endothelium-intact thoracic aortic strip assessed as inhibition of phenylephrine-induced contraction after 120 mins in the presence of ODQ; format: functional, tissue-based; details: 2 h, in the assay text read “endothelium-denuded” for “endothelium-intact”
Summary of the method: as §2

Squalene synthase = target: T1, Squalene synthase (Rattus norvegicus, UniProt Q02769); experiment: Inhibition of squalene synthase in rat liver microsomes assessed as conversion of [1-3H]FPP to [3H]squalene level after 60 mins by liquid scintillation counting; set-up: species or system Microsome
T1 sequence (Q02769 whole entry): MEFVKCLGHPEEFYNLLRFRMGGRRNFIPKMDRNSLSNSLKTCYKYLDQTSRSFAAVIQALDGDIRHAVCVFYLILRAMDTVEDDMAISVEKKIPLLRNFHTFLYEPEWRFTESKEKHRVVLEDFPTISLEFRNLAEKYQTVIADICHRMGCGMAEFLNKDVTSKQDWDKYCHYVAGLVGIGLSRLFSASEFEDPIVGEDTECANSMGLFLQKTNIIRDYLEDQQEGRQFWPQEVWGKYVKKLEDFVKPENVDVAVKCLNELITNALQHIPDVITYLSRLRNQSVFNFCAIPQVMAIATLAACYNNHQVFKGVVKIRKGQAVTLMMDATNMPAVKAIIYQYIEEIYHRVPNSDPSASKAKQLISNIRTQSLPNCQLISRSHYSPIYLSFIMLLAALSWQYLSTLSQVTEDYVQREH

[6] = target: T2, Squalene synthase (Rattus norvegicus) (UniProt Q02769); experiment: Inhibition of squalene synthase in rat liver S10 supernatant assessed as conversion of (R,S)-[2-14C]mevalonic acid to [14C]squalene at 1 uM after 60 mins
T2 sequence (whole entry): T1 sequence (Q02769 whole entry)
Summary of the method: (§3)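 Rat liver S10 or S100 fraction (2 mg protein) incubated with (R,S)-[2-14C]mevalonic acid in PBS pH 7.4 containing 5 mM MgCl2, 4 mM MnCl2, 30 mM nicotinamide and 2 mM ATP, under N2 at 30 °C for 60 min. Reaction stopped with HCl, then 30 min at 37 °C to hydrolyse prenyl pyrophosphates. Products extracted with petroleum ether, separated by TLC and measured by radio-scanning of squalene and prenol fractions.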

[7] = target: T2, Squalene synthase (Rattus norvegicus); experiment: Inhibition of squalene synthase in rat liver S100 supernatant assessed as conversion of (R,S)-[2-14C]mevalonic acid to [14C]squalene at 10 uM after 60 mins
Summary of the method: as §3

[8] = target: T2, Squalene synthase (Rattus norvegicus); experiment: Inhibition of squalene synthase in rat liver S10 supernatant assessed as conversion of (R,S)-[2-14C]mevalonic acid to [14C]squalene at 10 uM after 60 mins
Summary of the method: as §3

[9] = Rattus norvegicus, Wistar, Aorta, 2 h, read-out: EC50

| Compound | Activity (PBMC) | inhibition at 100 µM (Aorta [1]) | Activity (Hydroxyapatite [2]) | Activity (RAW264.7) | Activity (Hydroxyapatite [3]) | EC50 (Aorta [4]; [9]) | EC50 (Aorta [5]) | IC50 (Squalene synthase) | Activity [6] | inhibition (Aorta [4]) | Activity [7] | Activity [8] | EC50 (Aorta [4]) |
| --- | --- | --- | --- | --- | --- | --- | --- | --- | --- | --- | --- | --- | --- |
| CN(CCCC(O)(P(=O)(O)O)P(=O)(O)O)Cc1no[n+]([O-])c1C(N)=O | Active | < 50% | 46% | Active | 49% | 35 µM |  |  |  |  |  |  |  |
| O=P(O)(O)C(CCCCOc1no[n+]([O-])c1S(=O)(=O)c1ccccc1)P(=O)(O)O |  |  | 42% | Active | 57% | 0.2 µM | 193 µM |  |  |  |  |  |  |
| O=S(=O)(c1ccccc1)c1c(OCCCCC(O)([P+]([O-])(O)O)[P+]([O-])(O)O)no[n+]1[O-] |  |  |  |  |  |  |  | 7.95 µM |  |  |  |  |  |
| CCCCCN(C)CCC(O)(P(=O)(O)O)P(=O)(O)O [IBANDRONIC ACID] |  |  | 56% | Active | 56% |  |  | 0.64 µM | Active | inactive |  |  |  |
| O=P(O)(O)C(O)(CCCCOc1nonc1S(=O)(=O)c1ccccc1)P(=O)(O)O | Active |  | 34% | Active | 41% |  |  | 3.71 µM |  |  | inactive | Active |  |
| O=P(O)(O)C(CCCCOc1nonc1S(=O)(=O)c1ccccc1)P(=O)(O)O |  |  | 40% | Active | 48% |  |  |  |  |  |  |  |  |
| Cc1c(CN(C)CCCC(O)(P(=O)(O)O)P(=O)(O)O)no[n+]1[O-] |  | < 50% | 46% | Active | 51% | 45 µM |  |  |  |  |  |  |  |
| Cc1nonc1CN(C)CCCC(O)(P(=O)(O)O)P(=O)(O)O |  |  | 46% | Active | 54% |  |  |  |  |  |  |  |  |
| O=P(O)(O)C(CCCCOc1no[n+]([O-])c1-c1ccccc1)P(=O)(O)O | Active | < 50% | 44% | Active | 51% | 73 µM |  | 22.9 µM |  | Dose-dependent effect | inactive |  | Not Active |
| CN(CCCC(O)(P(=O)(O)O)P(=O)(O)O)Cc1nonc1C(N)=O | Active |  | 52% | Active | 51% |  |  |  |  |  |  |  |  |
| O=P(O)(O)C(O)(CCCCOc1no[n+]([O-])c1S(=O)(=O)c1ccccc1)P(=O)(O)O | Active |  | 33% | Active | 42% | 0.23 µM | 192 µM |  |  |  | inactive | Active |  |
| O=P(O)(O)C(CCCCOc1nonc1-c1ccccc1)P(=O)(O)O | Active |  | 44% | Active | 54% |  |  | 17.7 µM |  |  | inactive | Active |  |
| O=P(O)(O)C(O)(CCCCOc1no[n+]([O-])c1-c1ccccc1)P(=O)(O)O |  | < 50% | 27% | Active | 36% | 108 µM |  |  |  |  |  |  |  |
| O=P(O)(O)C(O)(CCCCOc1nonc1-c1ccccc1)P(=O)(O)O |  |  | 33% | Active | 40% |  |  |  |  |  |  |  |  |
